According to paper PMC13170702 (Nuclear medicine and biology, 2025):

Assay: organ radiation dose estimates, OLINDA 2.0, ICRP-103
Assay type: in vivo, human
Method in brief: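 Whole-body PET-MR ran as nine scans to 214 min. Organ VOIs were drawn in AMIDE, giving decay-corrected %IA per VOI; remainder = whole body minus measured organs. TIACs came from the EXM exponential model (OLINDA 1.1). Per-participant organ doses were computed in OLINDA 2.0 with 73 kg adult male or 60 kg female models. Effective dose (mSv) = organ absorbed doses × ICRP-103 tissue weighting factors.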

COC(=O)[C@@H](N)CC(=O)Nc1ccc2c(c1)Cc1cc([18F])ccc1-2 [[^18F]RP-115, methyl N^4-(7-[^18F]fluoro-9H-fluoren-2-yl)asparaginate]
Effective dose (whole body) (F1 (189 MBq)): 4.54 mSv | Estimated absorbed dose, Adrenals (F1 (189 MBq)): 5.94 mGy | Estimated absorbed dose, Brain (F1 (189 MBq)): 3.21 mGy | Estimated absorbed dose, Breasts (F1 (189 MBq)): 1.71 mGy | Estimated absorbed dose, Colon, left (F1 (189 MBq)): 2.85 mGy | Estimated absorbed dose, Colon, right (F1 (189 MBq)): 2.77 mGy | Estimated absorbed dose, Esophagus (F1 (189 MBq)): 2.98 mGy | Estimated absorbed dose, Eyes (F1 (189 MBq)): 1.59 mGy | Estimated absorbed dose, Gallbladder wall (F1 (189 MBq)): 5.09 mGy | Estimated absorbed dose, Heart wall (F1 (189 MBq)): 4.40 mGy | Estimated absorbed dose, Kidneys (F1 (189 MBq)): 32.6 mGy | Estimated absorbed dose, Liver (F1 (189 MBq)): 8.25 mGy | Estimated absorbed dose, Lungs (F1 (189 MBq)): 10.2 mGy | Estimated absorbed dose, Osteogenic cells (F1 (189 MBq)): 1.77 mGy | Estimated absorbed dose, Ovaries (F1 (189 MBq)): 2.77 mGy | Estimated absorbed dose, Pancreas (F1 (189 MBq)): 5.49 mGy | Estimated absorbed dose, Rectum (F1 (189 MBq)): 3.34 mGy | Estimated absorbed dose, Red marrow (F1 (189 MBq)): 2.26 mGy | Estimated absorbed dose, Salivary glands (F1 (189 MBq)): 1.69 mGy | Estimated absorbed dose, Small intestine (F1 (189 MBq)): 7.43 mGy | Estimated absorbed dose, Spleen (F1 (189 MBq)): 10.1 mGy | Estimated absorbed dose, Stomach wall (F1 (189 MBq)): 3.08 mGy | Estimated absorbed dose, Thymus (F1 (189 MBq)): 7.59 mGy | Estimated absorbed dose, Thyroid (F1 (189 MBq)): 2.36 mGy | Estimated absorbed dose, Urinary bladder wall (F1 (189 MBq)): 16.2 mGy | Estimated absorbed dose, Uterus (F1 (189 MBq)): 4.55 mGy | Effective dose (whole body) (F2, no voiding (355 MBq)): 9.27 mSv | Estimated absorbed dose, Adrenals (F2, no voiding (355 MBq)): 11.7 mGy | Estimated absorbed dose, Brain (F2, no voiding (355 MBq)): 5.33 mGy | Estimated absorbed dose, Breasts (F2, no voiding (355 MBq)): 2.78 mGy | Estimated absorbed dose, Colon, left (F2, no voiding (355 MBq)): 4.83 mGy | Estimated absorbed dose, Colon, right (F2, no voiding (355 MBq)): 4.76 mGy | Estimated absorbed dose, Esophagus (F2, no voiding (355 MBq)): 5.40 mGy | Estimated absorbed dose, Eyes (F2, no voiding (355 MBq)): 2.43 mGy | Estimated absorbed dose, Gallbladder wall (F2, no voiding (355 MBq)): 9.31 mGy | Estimated absorbed dose, Heart wall (F2, no voiding (355 MBq)): 6.93 mGy | Estimated absorbed dose, Kidneys (F2, no voiding (355 MBq)): 93.4 mGy | Estimated absorbed dose, Liver (F2, no voiding (355 MBq)): 15.5 mGy | Estimated absorbed dose, Lungs (F2, no voiding (355 MBq)): 21.1 mGy | Estimated absorbed dose, Osteogenic cells (F2, no voiding (355 MBq)): 2.97 mGy | Estimated absorbed dose, Ovaries (F2, no voiding (355 MBq)): 5.90 mGy | Estimated absorbed dose, Pancreas (F2, no voiding (355 MBq)): 7.60 mGy | Estimated absorbed dose, Rectum (F2, no voiding (355 MBq)): 7.07 mGy | Estimated absorbed dose, Red marrow (F2, no voiding (355 MBq)): 4.01 mGy | Estimated absorbed dose, Salivary glands (F2, no voiding (355 MBq)): 2.62 mGy | Estimated absorbed dose, Small intestine (F2, no voiding (355 MBq)): 9.87 mGy | Estimated absorbed dose, Spleen (F2, no voiding (355 MBq)): 7.49 mGy | Estimated absorbed dose, Stomach wall (F2, no voiding (355 MBq)): 5.08 mGy | Estimated absorbed dose, Thymus (F2, no voiding (355 MBq)): 8.99 mGy | Estimated absorbed dose, Thyroid (F2, no voiding (355 MBq)): 17.5 mGy | Estimated absorbed dose, Urinary bladder wall (F2, no voiding (355 MBq)): 28.7 mGy | Estimated absorbed dose, Uterus (F2, no voiding (355 MBq)): 47.6 mGy | Effective dose (whole body) (F3 (117 MBq)): 2.27 mSv | Estimated absorbed dose, Adrenals (F3 (117 MBq)): 3.65 mGy | Estimated absorbed dose, Brain (F3 (117 MBq)): 1.52 mGy | Estimated absorbed dose, Breasts (F3 (117 MBq)): 1.09 mGy | Estimated absorbed dose, Colon, left (F3 (117 MBq)): 1.77 mGy | Estimated absorbed dose, Colon, right (F3 (117 MBq)): 1.81 mGy | Estimated absorbed dose, Esophagus (F3 (117 MBq)): 1.78 mGy | Estimated absorbed dose, Eyes (F3 (117 MBq)): 1.01 mGy | Estimated absorbed dose, Gallbladder wall (F3 (117 MBq)): 3.38 mGy | Estimated absorbed dose, Heart wall (F3 (117 MBq)): 2.27 mGy | Estimated absorbed dose, Kidneys (F3 (117 MBq)): 21.4 mGy | Estimated absorbed dose, Liver (F3 (117 MBq)): 6.07 mGy | Estimated absorbed dose, Lungs (F3 (117 MBq)): 4.63 mGy | Estimated absorbed dose, Osteogenic cells (F3 (117 MBq)): 1.11 mGy | Estimated absorbed dose, Ovaries (F3 (117 MBq)): 1.54 mGy | Estimated absorbed dose, Pancreas (F3 (117 MBq)): 2.79 mGy | Estimated absorbed dose, Rectum (F3 (117 MBq)): 1.46 mGy | Estimated absorbed dose, Red marrow (F3 (117 MBq)): 1.39 mGy | Estimated absorbed dose, Salivary glands (F3 (117 MBq)): 1.09 mGy | Estimated absorbed dose, Small intestine (F3 (117 MBq)): 3.98 mGy | Estimated absorbed dose, Spleen (F3 (117 MBq)): 3.58 mGy | Estimated absorbed dose, Stomach wall (F3 (117 MBq)): 1.87 mGy | Estimated absorbed dose, Thymus (F3 (117 MBq)): 2.50 mGy | Estimated absorbed dose, Thyroid (F3 (117 MBq)): 2.20 mGy | Estimated absorbed dose, Urinary bladder wall (F3 (117 MBq)): 1.54 mGy | Estimated absorbed dose, Uterus (F3 (117 MBq)): 3.86 mGy | Effective dose (whole body) (F4 (167 MBq)): 3.28 mSv | Estimated absorbed dose, Adrenals (F4 (167 MBq)): 4.53 mGy | Estimated absorbed dose, Brain (F4 (167 MBq)): 2.64 mGy | Estimated absorbed dose, Breasts (F4 (167 MBq)): 1.41 mGy | Estimated absorbed dose, Colon, left (F4 (167 MBq)): 2.41 mGy | Estimated absorbed dose, Colon, right (F4 (167 MBq)): 2.41 mGy | Estimated absorbed dose, Esophagus (F4 (167 MBq)): 2.41 mGy | Estimated absorbed dose, Eyes (F4 (167 MBq)): 1.33 mGy | Estimated absorbed dose, Gallbladder wall (F4 (167 MBq)): 3.61 mGy | Estimated absorbed dose, Heart wall (F4 (167 MBq)): 4.15 mGy | Estimated absorbed dose, Kidneys (F4 (167 MBq)): 28.1 mGy | Estimated absorbed dose, Liver (F4 (167 MBq)): 6.74 mGy | Estimated absorbed dose, Lungs (F4 (167 MBq)): 7.74 mGy | Estimated absorbed dose, Osteogenic cells (F4 (167 MBq)): 1.45 mGy | Estimated absorbed dose, Ovaries (F4 (167 MBq)): 2.17 mGy | Estimated absorbed dose, Pancreas (F4 (167 MBq)): 3.86 mGy | Estimated absorbed dose, Rectum (F4 (167 MBq)): 2.14 mGy | Estimated absorbed dose, Red marrow (F4 (167 MBq)): 1.84 mGy | Estimated absorbed dose, Salivary glands (F4 (167 MBq)): 1.41 mGy | Estimated absorbed dose, Small intestine (F4 (167 MBq)): 8.53 mGy | Estimated absorbed dose, Spleen (F4 (167 MBq)): 3.75 mGy | Estimated absorbed dose, Stomach wall (F4 (167 MBq)): 2.46 mGy | Estimated absorbed dose, Thymus (F4 (167 MBq)): 4.47 mGy | Estimated absorbed dose, Thyroid (F4 (167 MBq)): 2.53 mGy | Estimated absorbed dose, Urinary bladder wall (F4 (167 MBq)): 4.45 mGy | Estimated absorbed dose, Uterus (F4 (167 MBq)): 6.39 mGy | Effective dose (whole body) (Female n=4, mean±SD): 0.0223±0.0033 mSv/MBq | Estimated dose, Adrenals (Female n=4, mean±SD): 0.0307±0.0025 mGy/MBq | Estimated dose, Brain (Female n=4, mean±SD): 0.0152±0.0017 mGy/MBq | Estimated dose, Breasts (Female n=4, mean±SD): 0.00866±0.00067 mGy/MBq | Estimated dose, Esophagus (Female n=4, mean±SD): 0.0152±0.0006 mGy/MBq | Estimated dose, Eyes (Female n=4, mean±SD): 0.00797±0.00081 mGy/MBq | Estimated dose, Gallbladder wall (Female n=4, mean±SD): 0.0259±0.0031 mGy/MBq | Estimated dose, Heart wall (Female n=4, mean±SD): 0.0218±0.0027 mGy/MBq | Estimated dose, Kidneys (Female n=4, mean±SD): 0.197±0.045 mGy/MBq | Estimated dose, Left colon (Female n=4, mean±SD): 0.0146±0.0007 mGy/MBq | Estimated dose, Liver (Female n=4, mean±SD): 0.0449±0.0049 mGy/MBq | Estimated dose, Lungs (Female n=4, mean±SD): 0.0499±0.0088 mGy/MBq | Estimated dose, Osteogenic cells (Female n=4, mean±SD): 0.00899±0.00054 mGy/MBq | Estimated dose, Ovaries (Female n=4, mean±SD): 0.0144±0.0017 mGy/MBq | Estimated dose, Pancreas (Female n=4, mean±SD): 0.0244±0.0033 mGy/MBq | Estimated dose, Rectum (Female n=4, mean±SD): 0.0157±0.0037 mGy/MBq | Estimated dose, Red marrow (Female n=4, mean±SD): 0.0116±0.0005 mGy/MBq | Estimated dose, Right colon (Female n=4, mean±SD): 0.0145±0.0009 mGy/MBq | Estimated dose, Salivary Glands (Female n=4, mean±SD): 0.0085±0.0008 mGy/MBq | Estimated dose, Small intestine (Female n=4, mean±SD): 0.0381±0.0098 mGy/MBq | Estimated dose, Spleen (Female n=4, mean±SD): 0.0319±0.0150 mGy/MBq | Estimated dose, Stomach wall (Female n=4, mean±SD): 0.0153±0.0010 mGy/MBq | Estimated dose, Thymus (Female n=4, mean±SD): 0.0284±0.0082 mGy/MBq
